One block for each molecule: values may come before it.
Tests used:
ALAS/AONS = experiment: continuous coupled spectrophotometric assay; assay type: biochemical, Mus musculus; Escherichia coli; settings: read-out: KmSCoA; ALAS site; co-substrate glycine; 30 °C
Procedure, shortened: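 ALAS/AONS chimera was expressed in E. coli DH5α and purified by 20–40% ammonium sulfate fractionation, Ultrogel ACA-44 gel filtration and Q-Sepharose (100–150 mM KCl gradient). Its concentration was taken on a 96 kD subunit basis. ALAS-site activity was read continuously by spectrophotometry at 30 °C, varying one substrate with the other held constant. Km came from Michaelis-Menten nonlinear regression.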

[1] = molecular target: T1, ALAS/ALAS (single chain dimeric ALAS) (Mus musculus, UniProt P08680); experiment: dissociation constant for ALA binding
T1 sequence (P08680 50-587): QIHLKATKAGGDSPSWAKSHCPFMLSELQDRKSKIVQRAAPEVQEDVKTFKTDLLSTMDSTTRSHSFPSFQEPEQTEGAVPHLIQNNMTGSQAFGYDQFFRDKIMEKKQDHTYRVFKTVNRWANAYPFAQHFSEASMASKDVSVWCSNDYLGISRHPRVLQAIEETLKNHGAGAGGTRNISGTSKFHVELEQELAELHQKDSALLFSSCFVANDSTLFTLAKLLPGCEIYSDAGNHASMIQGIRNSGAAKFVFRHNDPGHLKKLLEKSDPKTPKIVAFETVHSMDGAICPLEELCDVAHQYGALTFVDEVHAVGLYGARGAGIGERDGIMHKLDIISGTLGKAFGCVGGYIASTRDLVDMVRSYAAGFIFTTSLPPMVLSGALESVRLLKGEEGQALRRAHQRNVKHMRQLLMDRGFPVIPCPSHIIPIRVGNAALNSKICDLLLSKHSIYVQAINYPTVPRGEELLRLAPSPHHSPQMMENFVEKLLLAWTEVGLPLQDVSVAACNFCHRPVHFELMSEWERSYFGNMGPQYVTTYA

SEC = molecular target: the molecule itself; experiment: SEC

Km (ALAS/AONS): 1.5 ± 0.2 µM
Molecule: CC(C)(COP(=O)(O)OP(=O)(O)OC[C@H]1O[C@@H](n2cnc3c(N)ncnc32)[C@H](O)[C@@H]1OP(=O)(O)O)[C@@H](O)C(=O)NCCC(=O)NCCSC(=O)CCC(=O)O [SCoA, succinyl-CoA]

Kd [1]: 1.46 ± 0.01 µM
Molecule: NCC(=O)CCC(=O)O [ALA, 5-aminolevulinate]

B1: ALAS/AONS chimera (single-chain chimera of murine erythroid 5-aminolevulinate synthase and E. coli 8-amino-7-oxononanoate synthase) (enzyme, murine | E. coli)
chain: QIHLKATKAGGDSPSWAKSHCPFMLSELQDRKSKIVQRAAPEVQEDVKTFKTDLLSTMDSTTRSHSFPSFQEPEQTEGAVPHLIQNNMTGSQAFGYDQFFRDKIMEKKQDHTYRVFKTVNRWANAYPFAQHFSEASMASKDVSVWCSNDYLGISRHPRVLQAIEETLKNHGAGAGGTRNISGTSKFHVELEQELAELHQKDSALLFSSCFVANDSTLFTLAKLLPGCEIYSDAGNHASMIQGIRNSGAAKFVFRHNDPGHLKKLLEKSDPKTPKIVAFETVHSMDGAICPLEELCDVAHQYGALTFVDEVHAVGLYGARGAGIGERDGIMHKLDIISGTLGKAFGCVGGYIASTRDLVDMVRSYAAGFIFTTSLPPMVLSGALESVRLLKGEEGQALRRAHQRNVKHMRQLLMDRGFPVIPCPSHIIPIRVGNAALNSKICDLLLSKHSIYVQAINYPTVPRGEELLRLAPSPHHSPQMMENFVEKLLLAWTEVGLPLQDVSVAACNFCHRPVHFELMSEWERSYFGNMGPQYVTTYAELMSWQEKINAALDARRAADALRRRYPVAQGAGRWLVADDRQYLNFSSNDYLGLSHHPQIIRAWQQGAEQFGIGSGGSGHVSGYSVVHQALEEELAEWLGYSRALLFISGFAANQAVIAAMMAKEDRIAADRLSHASLLEAASLSPSQLRRFAHNDVTHLARLLASPCPGQQMVVTEGVFSMDGDSAPLAEIQQVTQQHNGWLMVDDAHGTGVIGEQGRGSCWLQKVKPELLVVTFGKGFGVSGAAVLCSSTVADYLLQFARHLIYSTSMPPAQAQALRASLAVIRSDEGDARREKLAALITRFRAGVQDLPFTLADSCSAIQPLIVGDNSRALQLAEKLRQQGCWVTAIRPPTVPAGTARLRLTLTAAHEMQDIDRLLEVLHGNG
stoichiometry N (SEC): 2
